The text below walks through data of ChEMBL document CHEMBL2086356, “Identification of a novel family of BRAF(V600E) inhibitors” (J Med Chem, 2012).

Active and inactive are the calls of the source. The rule behind the calls is not given here.

Test [1] deals with Serine/threonine-protein kinase B-raf (Homo sapiens), P15056 [V600E]. Put plainly: Inhibition of B-Raf V600E mutant-mediated MEK phosphorylation in human 451LU cells by Western blotting. On the technique in general: A western blot detects proteins with antibodies after separation by electrophoresis.
For test [2], the target named is Phosphatidylinositol 4,5-bisphosphate 3-kinase catalytic subunit gamma isoform (Homo sapiens) (UniProt P48736). Put plainly: Inhibition of PI3Kgamma assessed as residual activity at 1 uM.
For test [3], the species on record is Homo sapiens. Put plainly: Antiproliferative activity against human 451LU cells harboring BRAF V600E mutant by MTS assay. The format is functional, cell-based. The gist of the method:
(§1)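 451Lu melanoma cells were grown in DMEM with 5% FBS, and primary melanocytes (FOM) and fibroblasts (FF) were taken from neonatal foreskin epidermis. Cells were seeded at 5000/well, left to adhere overnight, then exposed to rising compound doses or DMSO for 72 h. Read-out was MTS absorbance at 490 nm, normalized to DMSO wells. At least 4 wells per condition; experiment done in triplicate.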
(Formazan colour is commonly taken as a measure of viable cells.)

Test [4] is described as follows: Inhibition of GSK3 assessed as residual activity at 1 uM.
Test [5] has as its system Serine/threonine-protein kinase B-raf (Homo sapiens), P15056 [V600E]. Put plainly: Inhibition of human 6x-His tagged BRAF V600E mutant expressed in Sf9 cells assessed as residual activity at 1 uM by ELISA based kinase assay. The gist of the method:
(§2)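 Single-point ELISA kinase assay at 1 μM inhibitor, reading phospho-MEK on immobilized GST-MEK-His. CRAF at 20–30 nM enzyme with 100 μM ATP; BRAF WT or V600E kinase domain (Sf9-expressed, 6xHis) under the same assay conditions. Remaining activity reported as mean of n = 3.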
Background: ELISA stands for enzyme-linked immunosorbent assay.

The test system of the next test is FOM. The test is described as follows: Antiproliferative activity against human FOM cells by MTS assay. It is filed as functional, cell-based. The gist of the method: as §1
The target in test [6] is Serine/threonine-protein kinase PAK 1 (Homo sapiens) (UniProt Q13153). The test is described as follows: Inhibition of PAK1 assessed as residual activity at 1 uM.
The target of test [7] is Serine/threonine-protein kinase pim-1 (Homo sapiens) (UniProt P11309). Put plainly: Inhibition of PIM1 assessed as residual activity at 1 uM.
For test [8], the target named is RAF proto-oncogene serine/threonine-protein kinase (Homo sapiens) (UniProt P04049). The test is described as follows: Inhibition of CRAF assessed as residual activity at 1 uM by ELISA based kinase assay. The gist of the method: as §2
In test [9] the target is T1, Serine/threonine-protein kinase B-raf (Homo sapiens, UniProt P15056). The test is described as follows: Inhibition of human 6x-His tagged wild type BRAF expressed in Sf9 cells assessed as residual activity at 1 uM by ELISA based kinase assay. The gist of the method: as §2
Test [10] is filed under the species Homo sapiens. The test is described as follows: Selectivity ratio of IC50 for human 6x-His tagged wild type BRAF to IC50 for human 6x-His tagged BRAF V600E mutant.
A further test concerns FF2508. Put plainly: Antiproliferative activity against human FF2508 cells by MTS assay. The format is functional, cell-based. The gist of the method:
as §1

Test [11] is described as follows: Inhibition of p70S6K assessed as residual activity at 1 uM by scintillation counter in presence of gamma-P32 ATP. The gist of the method:
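p70S6K (20 nM) was preincubated with inhibitor at RT in 20 mM MOPS, 30 mM MgCl2, 0.8 μg/μL BSA, 5% DMSO, pH 7.0, with S6 kinase/Rsk2 peptide (3.6 μM). After 15 min, ATP was added to 100 μM with γ-32P ATP and run 30 min. Product was captured on P81 paper, washed with phosphoric acid, and counted by scintillation. Remaining activity was measured at 1 μM, mean of n = 3.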

Test [12] concerns the target Phosphatidylinositol 4,5-bisphosphate 3-kinase catalytic subunit alpha isoform (Homo sapiens) (UniProt P42336). Put plainly: Inhibition of PI3Kalpha assessed as residual activity at 1 uM.
Test [13] addresses T1, Serine/threonine-protein kinase B-raf. Put plainly: Inhibition of human 6x-His tagged wild type BRAF expressed in Sf9 cells by ELISA based kinase assay. The gist of the method: (§3)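 Enzyme at about 28–30 nM was preincubated with compound for 1 h at RT, then added to glutathione-plate-bound GST-MEK-His (50 μg/mL). Reaction in HEPES pH 7.0 with MgCl2 and 100 μM ATP ran 30 min at 37 °C. Read-out was anti-phospho-MEK1/2 then HRP chemiluminescence. Run in duplicate or triplicate; IC50 from a four-parameter logistic fit.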

The target in test [14] is Serine/threonine-protein kinase B-raf (Homo sapiens, UniProt P15056, V600E). The test is described as follows: Inhibition of human 6x-His tagged BRAF V600E mutant expressed in Sf9 cells by ELISA based kinase assay. The gist of the method:
as §3

Sequence of Serine/threonine-protein kinase B-raf (Homo sapiens, UniProt P15056, V600E) (P15056 2-766 V600E limits assumed): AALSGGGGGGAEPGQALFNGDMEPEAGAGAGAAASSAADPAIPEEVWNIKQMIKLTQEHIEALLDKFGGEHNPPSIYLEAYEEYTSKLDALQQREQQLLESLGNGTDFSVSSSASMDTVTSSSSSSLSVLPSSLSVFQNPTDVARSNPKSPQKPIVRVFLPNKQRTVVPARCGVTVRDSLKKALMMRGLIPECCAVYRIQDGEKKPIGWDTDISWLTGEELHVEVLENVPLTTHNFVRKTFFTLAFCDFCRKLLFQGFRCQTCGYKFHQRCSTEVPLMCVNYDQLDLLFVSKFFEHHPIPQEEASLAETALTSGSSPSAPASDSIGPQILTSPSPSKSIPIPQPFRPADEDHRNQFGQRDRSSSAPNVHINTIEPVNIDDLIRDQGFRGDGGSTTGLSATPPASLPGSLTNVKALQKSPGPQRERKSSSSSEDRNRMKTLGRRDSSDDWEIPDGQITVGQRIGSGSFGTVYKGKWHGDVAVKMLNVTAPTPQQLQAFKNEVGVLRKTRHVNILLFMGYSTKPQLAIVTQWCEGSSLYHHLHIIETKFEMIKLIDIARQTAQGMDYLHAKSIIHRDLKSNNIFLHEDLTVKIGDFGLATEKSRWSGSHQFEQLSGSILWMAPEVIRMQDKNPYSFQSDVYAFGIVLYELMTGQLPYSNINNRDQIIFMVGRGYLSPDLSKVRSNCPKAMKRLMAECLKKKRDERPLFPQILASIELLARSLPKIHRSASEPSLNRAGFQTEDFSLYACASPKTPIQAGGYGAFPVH
T1 sequence (P15056 whole entry): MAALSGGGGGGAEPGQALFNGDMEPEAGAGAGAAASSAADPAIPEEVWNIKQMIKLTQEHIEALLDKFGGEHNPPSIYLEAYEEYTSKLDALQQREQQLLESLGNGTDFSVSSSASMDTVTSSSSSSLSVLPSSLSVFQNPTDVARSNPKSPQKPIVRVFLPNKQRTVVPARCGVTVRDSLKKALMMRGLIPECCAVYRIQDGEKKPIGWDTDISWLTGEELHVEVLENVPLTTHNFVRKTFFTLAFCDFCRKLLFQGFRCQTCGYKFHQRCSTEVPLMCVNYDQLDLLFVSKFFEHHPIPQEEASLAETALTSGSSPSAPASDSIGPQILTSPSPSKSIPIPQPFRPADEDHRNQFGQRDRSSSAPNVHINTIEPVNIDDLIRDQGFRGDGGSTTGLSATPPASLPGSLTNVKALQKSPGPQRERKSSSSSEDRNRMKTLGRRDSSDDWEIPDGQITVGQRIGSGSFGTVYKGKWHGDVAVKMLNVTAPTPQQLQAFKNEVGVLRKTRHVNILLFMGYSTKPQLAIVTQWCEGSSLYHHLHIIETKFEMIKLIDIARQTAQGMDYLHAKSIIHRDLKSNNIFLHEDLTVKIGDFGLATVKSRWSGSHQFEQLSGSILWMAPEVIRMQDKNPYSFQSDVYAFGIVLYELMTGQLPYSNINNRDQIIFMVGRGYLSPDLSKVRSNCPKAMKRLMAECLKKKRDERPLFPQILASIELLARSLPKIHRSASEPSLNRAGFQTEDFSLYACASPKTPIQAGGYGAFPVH
Sequence of Serine/threonine-protein kinase B-raf (Homo sapiens), P15056 [V600E] (P15056 whole entry V600E, the tested form may be a part, canonical isoform): as the sequence (P15056 whole entry) above, with V600E counted along it
Sequence of Serine/threonine-protein kinase PAK 1 (Homo sapiens) (Q13153 whole entry): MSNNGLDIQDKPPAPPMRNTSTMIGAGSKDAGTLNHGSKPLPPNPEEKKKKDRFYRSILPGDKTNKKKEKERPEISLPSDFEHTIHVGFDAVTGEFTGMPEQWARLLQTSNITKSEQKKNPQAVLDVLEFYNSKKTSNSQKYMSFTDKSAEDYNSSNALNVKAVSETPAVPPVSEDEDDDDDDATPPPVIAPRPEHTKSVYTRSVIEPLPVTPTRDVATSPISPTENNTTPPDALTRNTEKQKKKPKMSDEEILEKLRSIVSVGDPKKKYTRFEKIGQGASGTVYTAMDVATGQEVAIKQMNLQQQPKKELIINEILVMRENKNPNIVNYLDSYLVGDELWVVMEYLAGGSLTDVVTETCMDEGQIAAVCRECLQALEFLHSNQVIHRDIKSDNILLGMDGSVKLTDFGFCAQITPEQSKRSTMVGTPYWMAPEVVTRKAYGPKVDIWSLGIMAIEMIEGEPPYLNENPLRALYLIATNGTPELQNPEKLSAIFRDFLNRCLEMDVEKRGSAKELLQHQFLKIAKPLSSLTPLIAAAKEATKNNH
Sequence of RAF proto-oncogene serine/threonine-protein kinase (Homo sapiens) (P04049 whole entry): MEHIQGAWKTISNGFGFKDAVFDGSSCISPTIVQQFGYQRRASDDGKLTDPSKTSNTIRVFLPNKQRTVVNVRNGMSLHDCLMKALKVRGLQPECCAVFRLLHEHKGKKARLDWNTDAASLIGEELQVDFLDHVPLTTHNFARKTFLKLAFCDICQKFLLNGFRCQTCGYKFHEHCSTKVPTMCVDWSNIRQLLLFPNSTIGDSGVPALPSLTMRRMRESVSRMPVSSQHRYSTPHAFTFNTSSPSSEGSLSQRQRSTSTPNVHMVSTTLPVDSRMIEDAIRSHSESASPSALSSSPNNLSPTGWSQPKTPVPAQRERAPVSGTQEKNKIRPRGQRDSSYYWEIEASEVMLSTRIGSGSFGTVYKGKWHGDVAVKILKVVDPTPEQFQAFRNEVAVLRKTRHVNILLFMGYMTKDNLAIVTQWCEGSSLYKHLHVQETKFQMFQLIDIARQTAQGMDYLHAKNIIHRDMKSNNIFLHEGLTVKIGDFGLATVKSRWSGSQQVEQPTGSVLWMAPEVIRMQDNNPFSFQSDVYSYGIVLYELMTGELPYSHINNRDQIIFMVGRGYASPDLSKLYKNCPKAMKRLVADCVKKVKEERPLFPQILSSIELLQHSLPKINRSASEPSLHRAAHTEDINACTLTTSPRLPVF
Sequence of Phosphatidylinositol 4,5-bisphosphate 3-kinase catalytic subunit gamma isoform (Homo sapiens) (P48736 whole entry, looked up, canonical isoform): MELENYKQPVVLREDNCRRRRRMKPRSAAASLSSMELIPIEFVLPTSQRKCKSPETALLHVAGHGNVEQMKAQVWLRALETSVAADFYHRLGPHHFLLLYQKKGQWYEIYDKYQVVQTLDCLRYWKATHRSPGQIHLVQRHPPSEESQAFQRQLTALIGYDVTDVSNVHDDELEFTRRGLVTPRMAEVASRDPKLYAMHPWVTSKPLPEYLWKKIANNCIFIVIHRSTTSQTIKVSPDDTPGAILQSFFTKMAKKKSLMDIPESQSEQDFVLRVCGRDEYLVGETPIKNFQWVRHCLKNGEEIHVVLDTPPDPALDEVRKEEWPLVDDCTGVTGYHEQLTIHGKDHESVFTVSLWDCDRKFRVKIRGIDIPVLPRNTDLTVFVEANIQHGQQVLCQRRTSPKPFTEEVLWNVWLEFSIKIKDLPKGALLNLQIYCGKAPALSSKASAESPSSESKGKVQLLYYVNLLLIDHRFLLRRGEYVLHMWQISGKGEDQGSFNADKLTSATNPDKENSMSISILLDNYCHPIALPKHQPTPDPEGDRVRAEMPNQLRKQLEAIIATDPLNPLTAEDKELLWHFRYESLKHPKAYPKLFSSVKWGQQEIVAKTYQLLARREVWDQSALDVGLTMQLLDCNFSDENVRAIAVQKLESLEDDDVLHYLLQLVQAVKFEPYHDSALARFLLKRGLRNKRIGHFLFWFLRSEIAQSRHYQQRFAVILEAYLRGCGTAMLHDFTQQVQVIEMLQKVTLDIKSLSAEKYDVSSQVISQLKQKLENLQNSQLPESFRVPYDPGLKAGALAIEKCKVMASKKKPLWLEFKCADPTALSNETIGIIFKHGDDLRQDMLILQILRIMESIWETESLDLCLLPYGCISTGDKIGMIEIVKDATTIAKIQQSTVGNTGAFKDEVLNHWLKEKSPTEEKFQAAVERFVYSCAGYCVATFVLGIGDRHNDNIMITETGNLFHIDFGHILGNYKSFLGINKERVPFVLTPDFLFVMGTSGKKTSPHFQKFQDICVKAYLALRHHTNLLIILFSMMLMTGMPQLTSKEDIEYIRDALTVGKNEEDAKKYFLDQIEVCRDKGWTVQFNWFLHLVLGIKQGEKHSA
Sequence of Phosphatidylinositol 4,5-bisphosphate 3-kinase catalytic subunit alpha isoform (Homo sapiens) (P42336 whole entry, canonical isoform): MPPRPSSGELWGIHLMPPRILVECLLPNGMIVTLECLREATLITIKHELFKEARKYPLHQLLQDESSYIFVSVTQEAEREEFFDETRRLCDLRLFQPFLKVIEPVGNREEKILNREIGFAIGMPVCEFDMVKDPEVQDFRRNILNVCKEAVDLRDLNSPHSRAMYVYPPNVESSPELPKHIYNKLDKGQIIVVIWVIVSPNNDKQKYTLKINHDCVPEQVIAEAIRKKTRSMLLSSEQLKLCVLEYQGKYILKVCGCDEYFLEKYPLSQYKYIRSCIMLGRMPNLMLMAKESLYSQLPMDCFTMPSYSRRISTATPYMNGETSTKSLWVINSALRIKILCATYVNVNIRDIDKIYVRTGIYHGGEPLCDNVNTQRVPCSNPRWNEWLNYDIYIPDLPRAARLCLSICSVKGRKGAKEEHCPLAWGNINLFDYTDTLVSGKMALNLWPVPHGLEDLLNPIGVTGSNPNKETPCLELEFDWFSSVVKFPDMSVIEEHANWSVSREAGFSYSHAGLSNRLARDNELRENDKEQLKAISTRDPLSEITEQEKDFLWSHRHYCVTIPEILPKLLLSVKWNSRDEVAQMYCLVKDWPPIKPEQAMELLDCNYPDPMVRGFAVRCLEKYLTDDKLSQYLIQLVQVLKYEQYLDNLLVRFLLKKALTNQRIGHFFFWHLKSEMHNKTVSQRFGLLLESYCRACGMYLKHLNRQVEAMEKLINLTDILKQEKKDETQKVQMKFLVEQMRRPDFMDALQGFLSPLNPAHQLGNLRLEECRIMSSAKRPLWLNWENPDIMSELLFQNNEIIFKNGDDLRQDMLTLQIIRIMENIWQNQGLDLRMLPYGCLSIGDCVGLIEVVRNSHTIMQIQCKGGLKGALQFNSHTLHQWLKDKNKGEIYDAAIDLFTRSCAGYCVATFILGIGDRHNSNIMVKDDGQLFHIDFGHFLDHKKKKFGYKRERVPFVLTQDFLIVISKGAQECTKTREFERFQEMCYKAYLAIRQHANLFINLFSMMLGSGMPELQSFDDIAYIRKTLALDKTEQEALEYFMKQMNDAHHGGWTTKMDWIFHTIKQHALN

As for `O=S(=O)(Nc1cc(Sc2ncn[nH]2)c(O)c2ccccc12)c1ccc(-c2ccccc2)cc1`, in test [1], the inhibition result was “Active”. Further, the Activity is 75% in [2]; 75% in test [4]; less than 10% in [5]; 75% in [6]; 75% in test [7]; 60% in test [8]. Besides, the Activity in test [9] is less than 10%; in test [11] it was 75%; in test [12], 75%. Moreover, the outcome in the test listed under Homo sapiens [3] was Active. Further, the result in the test with FOM and in the test with FF2508 was inactive. Moreover, the Ratio IC50 in the test listed under Homo sapiens [10] turned out to be 2.
The IC50 is the concentration at which inhibition is half-maximal. Higher therefore signals lower potency. As for `O=S(=O)(Nc1cc(Sc2nc[nH]n2)c(O)c2ccccc12)c1ccc2ccccc2c1`, the figures for the IC50 in test [13] and in test [14] were 400 nM and 150 nM, respectively.
On to `O=S(=O)(Nc1cc(Sc2ncn[nH]2)c(O)c2ccccc12)c1c(F)ccc(N(Cc2ccccc2)Cc2ccccc2)c1F`, for which the IC50 in test [13] is 5800 nM; in [14], 3600 nM.
On the same counts, the results for `O=S(=O)(Nc1cc(Cl)c(O)c2ccccc12)c1cccs1` are 450 nM and 380 nM.
`CC(=O)N1CCc2cc(S(=O)(=O)Nc3cc(Sc4nc[nH]n4)c(O)c4ccccc34)ccc21`: the IC50 in [13] is 270 nM; in test [14] it was 140 nM.
For the compound `CC(=O)Nc1ccc(S(=O)(=O)Nc2cc(Sc3nc[nH]n3)c(O)c3ccccc23)cc1`, in test [14], the midpoint of inhibition, the IC50, lay at 140 nM.
For the compound `O=S(=O)(Nc1cc(Sc2nnc[nH]2)c(O)c2ccccc12)c1ccc(-c2ccccc2)cc1`, the figures for the IC50 in test [13] and in test [14] were 220 nM and 80 nM, respectively.
On to `O=S(=O)(Nc1cc(Sc2ncn[nH]2)c(O)c2ccccc12)c1c(F)c(F)c(F)c(F)c1F`, for which the IC50 in [13] was 590 nM; in [14], 520 nM.
As for `O=S(=O)(Nc1cc(Sc2ncc[nH]2)c(O)c2ccccc12)c1cccs1`, the figures for the IC50 in test [13] and in test [14] were 170 nM and 120 nM, respectively. Further, the Ratio IC50 in the test filed under Homo sapiens [10] was determined as 2.
Consider `O=C(/C=C/S(=O)(=O)c1ccc(Cl)cc1)c1ccc(F)cc1`, for which the IC50 in test [13] was 900 nM; in test [14], 300 nM. Also, the Ratio IC50 in the test listed under Homo sapiens [10] is 2.
Regarding `O=S(=O)(Nc1cc(Sc2ccccc2)c(O)c2ccccc12)c1cccs1`, the IC50 in test [13] came out at 570 nM; in test [14], 280 nM.
For `Oc1c(C(Nc2ccccn2)c2ccco2)cc(Cl)c2cccnc12` (stereo not drawn), the IC50 in test [13] was 800 nM.
`O=S(=O)(Nc1cc(Sc2cnn[nH]2)c(O)c2ccccc12)c1cccs1`: the IC50 is 1470 nM in [13] and 720 nM in test [14].
`O=S(=O)(Nc1cc(Sc2ccccn2)c(O)c2ccccc12)c1cccs1`: the IC50 in test [13] was found to be 350 nM; in test [14], 190 nM.
`O=S(=O)(Nc1cc(Sc2nc[nH]n2)c(O)c2ccccc12)c1ccc(C(F)(F)F)cc1`: the IC50 in [13] worked out at 190 nM; in test [14], 210 nM.
On the same counts, the results for `O=S(=O)(Nc1ccc(O)c2ccccc12)c1cccs1` are 9000 nM and 6100 nM.
Regarding `O=S(=O)(Nc1cc(Br)c(O)c2ccccc12)c1cccs1`, the results for the IC50 in test [13] and in [14] were 340 nM and 320 nM, respectively.
With `Cn1nnnc1Sc1cc(NS(=O)(=O)c2cccs2)c2ccccc2c1O`, the values for the concentration for half-maximal inhibition (IC50) in test [13] and in [14] were 320 nM and 250 nM, respectively.
Turning to `COc1cc(C(Nc2ccccn2)c2cc(Cl)c3cccnc3c2O)cc(Br)c1O` (stereo not drawn), the IC50 is 3000 nM in test [13] and 700 nM in test [14]. The Ratio IC50 in the test listed under Homo sapiens [10] worked out at 2.
With `CCCCCCCCCCS(=O)(=O)Nc1cc(Sc2nnc[nH]2)c(O)c2ccccc12`, the IC50 in [13] is 2100 nM; in [14], 1600 nM.
`CC(=O)Nc1ccc(S(=O)(=O)Nc2cc(Sc3ncn[nH]3)c(O)c3ccccc23)cc1`: the Ratio IC50 in the test filed under Homo sapiens [10] was determined as 2.
Consider `Cc1cc(C)c2c(=O)n(C(=O)c3cccs3)sc2n1`, for which the IC50 in test [13] was 400 nM; in [14], 600 nM.
Turning to `O=C1C(Sc2ncn[nH]2)=C/C(=N\S(=O)(=O)c2cccs2)c2ccccc21`, the figures for the IC50 in test [13] and in [14] were 230 nM and 190 nM, respectively.
In the case of `O=C1CCC(=O)N1c1ccc(F)c(S(=O)(=O)Nc2cc(Sc3ncn[nH]3)c(O)c3ccccc23)c1F`, the figures for the IC50 in test [13] and in test [14] were 680 nM and 670 nM, respectively.
Taken in the same sequence, the figures for `CCCCCCCCS(=O)(=O)Nc1cc(Sc2nnc[nH]2)c(O)c2ccccc12` were 1660 nM and 720 nM.
Take `COc1ccc(C(c2ccc3cccnc3c2O)N2CCOCC2)cc1` (stereo not drawn): the figures for the IC50 in [13] and in test [14] were 4000 nM and 900 nM, respectively. In addition, the Ratio IC50 in the test filed under Homo sapiens [10] stood at 2.
With `Oc1c(C(Nc2cccnc2)c2ccsc2)ccc2cccnc12` (stereo not drawn), the IC50 in test [13] amounted to 2000 nM; in test [14], 800 nM. Moreover, the Ratio IC50 in the test filed under Homo sapiens [10] was determined as 2.
